From ChEMBL document CHEMBL4316602, “Investigating the promiscuity of the chloramphenicol nitroreductase from Haemophilus influenzae towards the reduction of 4-nitrobenzene derivatives” (Bioorg Med Chem Lett, 2019)
Each block holds one compound with its values, some of them ahead of it.

Assays:
Type in all cases: ADME
[1] = Substrate activity at recombinant Haemophilus influenzae Chloramphenicol nitroreductase expressed in Escherichia coli assessed as benzoic acid formation at 1 mM measured after 24 hrs at pH 8 under 37 degC by LC-MS analysis; settings: pH 8, 24 h, 1000 µM
In short: (§1)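 50 mM Tris-HCl pH 8.0 holding 1 mM nitro compound, 5 µM CNR and 100 µM NADPH. NADPH is regenerated by 40 mM glucose plus 4 µM glucose dehydrogenase. Incubated 24 h at 37 °C, then extracted with EtOAc, dried, redissolved in MeOH and analysed by LCMS for reduction products.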

[2] = Substrate activity at recombinant Haemophilus influenzae Chloramphenicol nitroreductase expressed in Escherichia coli assessed as 4-aminoether formation at 1 mM measured after 24 hrs at pH 8 under 37 degC by LC-MS analysis; settings: pH 8, 24 h, 1000 µM; in short: as §1
[3] = Substrate activity at recombinant Haemophilus influenzae Chloramphenicol nitroreductase expressed in Escherichia coli assessed as hydroxylamine formation at 1 mM measured after 24 hrs at pH 8 under 37 degC by LC-MS analysis; settings: pH 8, 24 h, 1000 µM; in short: as §1
[4] = Substrate activity at recombinant Haemophilus influenzae Chloramphenicol nitroreductase expressed in Escherichia coli at 150 uM measured at 30 sec interval for 60 mins in presence of NADPH at pH 8; settings: pH 8, 1 h
In short: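 Each nitro compound at 150 µM in 50 mM Tris-HCl pH 8.0 with 1.0 mM NADPH. Started with 1 µM CNR and read at 340 nm (NADPH) every 30 s for 60 min. Initial rates were taken from the first 5 min and expressed as % of the chloramphenicol rate.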

[5] = Substrate activity at recombinant Haemophilus influenzae Chloramphenicol nitroreductase expressed in Escherichia coli at 150 uM measured at 30 sec interval for 60 mins in presence of NADPH at 50 degC; settings: 1 h
[6] = tested on: Chloramphenicol nitroreductase; assay: Substrate activity at recombinant Haemophilus influenzae Chloramphenicol nitroreductase expressed in Escherichia coli assessed as Km measured at 30 sec interval for 30 mins in presence of NADPH at 37 degC by Michaelis-Menton plot analysis
In short: (§2)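 Chloramphenicol varied 0–2500 µM (0, 1, 5, 10, 50, 100, 250, 500, 2500) with 0.4 µM CNR, 750 µM NADPH, 50 mM Tris-HCl pH 8.0, at 37 or 50 °C. NADPH consumption was followed at 340 nm every 30 s for 30 min. Initial rates came from the first 2–5 min, fitted to Michaelis–Menten for kcat and Km.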

[7] = tested on: Chloramphenicol nitroreductase; assay: Substrate activity at recombinant Haemophilus influenzae Chloramphenicol nitroreductase expressed in Escherichia coli assessed as Km measured at 30 sec interval for 30 mins in presence of NADPH at 50 degC by Michaelis-Menton plot analysis; in short: as §2
[8] = Substrate activity at recombinant Haemophilus influenzae Chloramphenicol nitroreductase expressed in Escherichia coli assessed as Kcat measured at 30 sec interval for 30 mins in presence of NADPH at 37 degC by Michaelis-Menton plot analysis; settings: 0.5 h; in short: as §2
[9] = Substrate activity at recombinant Haemophilus influenzae Chloramphenicol nitroreductase expressed in Escherichia coli assessed as Kcat measured at 30 sec interval for 30 mins in presence of NADPH at 50 degC by Michaelis-Menton plot analysis; settings: 0.5 h; in short: as §2
[10] = Substrate activity at recombinant Haemophilus influenzae Chloramphenicol nitroreductase expressed in Escherichia coli assessed as ratio Kcat to Km measured at 30 sec interval for 30 mins in presence of NADPH at 37 degC by Michaelis-Menton plot analysis; settings: 0.5 h; in short: as §2
[11] = Substrate activity at recombinant Haemophilus influenzae Chloramphenicol nitroreductase expressed in Escherichia coli assessed as ratio of Kcat to Km measured at 30 sec interval for 30 mins in presence of NADPH at 50 degC by Michaelis-Menton plot analysis; settings: 0.5 h; in short: as §2

Activity [1]: Active
Structure (SMILES): O=C(OCc1ccc([N+](=O)[O-])cc1)c1ccc(Cl)cc1

Activity [2]: Active
Activity [3]: Active
Structure (SMILES): O=[N+]([O-])c1ccc(COCc2ccc(Br)cc2)cc1

Activity [1]: Active
Structure (SMILES): O=C(OCc1ccc([N+](=O)[O-])cc1)c1ccc(Cl)cc1F

Activity [4]: Active
Activity [5]: Active
Km at 0.5 h [6]: 273 µM
Km at 0.5 h [7]: 191 µM
Kcat [8]: 61 s⁻¹
Kcat [9]: 65 s⁻¹
Kcat/Km [10]: 220000 M⁻¹ s⁻¹
Kcat/Km [11]: 340000 M⁻¹ s⁻¹
Structure (SMILES): O=C(N[C@H](CO)[C@H](O)c1ccc([N+](=O)[O-])cc1)C(Cl)Cl [CHLORAMPHENICOL]
